In ChEMBL document CHEMBL2057092, “The SAR analysis of TRPV1 agonists with the α-methylated B-region” (Bioorg Med Chem Lett, 2012):

Experiments:
[1] = molecular target: Transient receptor potential cation channel subfamily V member 1 (Rattus norvegicus) (UniProt O35433); assay: Antagonist activity at rat TRPV1 expressed in CHO cells assessed as inhibition of calcium uptake at 30 uM; assay type: functional, cell-based
[2] = molecular target: T1, Transient receptor potential cation channel subfamily V member 1 (Rattus norvegicus, UniProt O35433); assay: Displacement of [3H]RTX from rat TRPV1 expressed in CHO cells; assay type: cell-based
T1 sequence (O35433 whole entry): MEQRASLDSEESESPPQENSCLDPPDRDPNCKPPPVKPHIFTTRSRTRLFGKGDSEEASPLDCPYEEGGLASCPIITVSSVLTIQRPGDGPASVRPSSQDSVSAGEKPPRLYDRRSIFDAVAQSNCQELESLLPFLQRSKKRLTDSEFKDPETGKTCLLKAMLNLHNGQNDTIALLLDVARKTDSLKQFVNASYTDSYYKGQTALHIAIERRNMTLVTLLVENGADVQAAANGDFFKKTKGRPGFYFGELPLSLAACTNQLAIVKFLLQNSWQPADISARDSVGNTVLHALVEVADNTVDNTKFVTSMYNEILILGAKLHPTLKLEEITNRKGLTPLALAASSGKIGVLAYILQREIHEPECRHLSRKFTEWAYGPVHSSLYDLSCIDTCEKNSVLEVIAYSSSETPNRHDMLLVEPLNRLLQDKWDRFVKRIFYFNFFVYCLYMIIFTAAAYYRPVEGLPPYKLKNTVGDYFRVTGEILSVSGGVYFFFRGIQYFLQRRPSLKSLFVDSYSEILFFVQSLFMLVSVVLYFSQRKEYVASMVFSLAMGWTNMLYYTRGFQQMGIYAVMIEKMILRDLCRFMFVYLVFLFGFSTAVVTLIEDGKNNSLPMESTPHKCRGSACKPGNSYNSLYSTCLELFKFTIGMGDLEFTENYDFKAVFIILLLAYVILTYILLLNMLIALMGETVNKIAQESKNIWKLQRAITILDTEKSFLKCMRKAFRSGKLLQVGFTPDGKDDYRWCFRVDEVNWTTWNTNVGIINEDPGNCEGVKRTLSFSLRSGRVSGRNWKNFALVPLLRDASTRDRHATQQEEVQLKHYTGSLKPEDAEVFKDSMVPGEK

[3] = molecular target: T1, Transient receptor potential cation channel subfamily V member 1; assay: Agonist activity at rat TRPV1 expressed in CHO cells assessed as calcium uptake; assay type: functional, cell-based
How it was run: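 Functional agonism was read as 45Ca2+ uptake in CHO cells heterologously expressing rat TRPV1.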

[4] = molecular target: Transient receptor potential cation channel subfamily V member 1 (Rattus norvegicus) (UniProt O35433); assay: Agonist activity at rat TRPV1 expressed in CHO cells assessed as calcium uptake at 300 nM relative to capsaicin; assay type: functional, cell-based

Chain of Transient receptor potential cation channel subfamily V member 1 (Rattus norvegicus) (O35433 whole entry): as above

Structure (SMILES) | inhibition [1] | Ki [2] | EC50 [3] | Activity [4]
COc1cc(C(C)C(=O)NCc2ccc(C(C)(C)C)cc2)ccc1O (stereo unspecified) | 15% | 308 nM | 24 nM | 
COc1cc(C(C)C(=O)NCCCc2ccc(C)c(C)c2)ccc1OCCN (stereo unspecified) |  | 518 nM | 404 nM | 
COc1cc(CC(=O)NCCCc2ccc(C)c(C)c2)ccc1O |  | 354 nM | 41 nM | 
CC(C(=O)NCc1ccc(C(C)(C)C)cc1)c1ccc(OCCN)c(Cl)c1 (stereo unspecified) | 38% | 380 nM |  | 75%
COc1cc(C(C)NC(=S)NCc2ccc(C(C)(C)C)cc2)ccc1OCCN (stereo unspecified) |  | 1430 nM | 5800 nM | 
CCCCCCCC/C=C/CCCCCCCC(=O)NC(C)c1ccc(O)c(OC)c1 (stereo unspecified) |  | 226 nM | 678 nM | 
CC(C)(C)c1ccc(CNC(=O)Cc2ccc(OCCN)c(F)c2)cc1 | 18% | 10100 nM |  | 63%
CCCCCCCCCNC(=O)Cc1ccc(O)c(OC)c1 |  | 240 nM | 61 nM | 
CCCCCCCCC(=O)NCc1ccc(O)c(OC)c1 [NONIVAMIDE] |  | 1220 nM | 223 nM | 
CCCCCCCCNC(=O)Cc1ccc(O)c(OC)c1 |  | 848 nM | 77 nM | 
COc1cc(CNC(=S)NCc2ccc(C(C)(C)C)cc2)ccc1O |  |  | 2.6 nM | 
CCCCCCCCCNC(=O)C(C)c1ccc(O)c(OC)c1 (stereo unspecified) |  | 159 nM | 26.3 nM | 
CC(C(=O)NCc1ccc(C(C)(C)C)cc1)c1ccc(O)c(F)c1 (stereo unspecified) | 20% | 178 nM | 221 nM | 
COc1cc(C(C)C(=O)NCCCc2ccc(C)c(C)c2)ccc1O (stereo unspecified) |  | 177 nM | 21.3 nM | 
CC(C(=O)NCc1ccc(C(C)(C)C)cc1)c1ccc(OCCN)c(F)c1 (stereo unspecified) |  | 2160 nM |  | 91%
COc1cc(C(C)C(=O)NCc2ccc(C(C)(C)C)cc2)ccc1OCCN (stereo unspecified) | 16% | 504 nM | 238 nM | 
CC(C)(C)c1ccc(CNC(=O)Cc2ccc(OCCN)c(Cl)c2)cc1 | 56% | 2470 nM |  | 36%
CCCCCCCCCC(=O)NCc1ccc(O)c(OC)c1 |  | 864 nM | 83 nM | 
CCCCCCCC/C=C\CCCCCCCC(=O)NCc1ccc(O)c(OC)c1 [OLVANIL] |  | 142 nM | 202 nM | 
CCCCCCCCNC(=O)C(C)c1ccc(O)c(OC)c1 (stereo unspecified) |  | 744 nM | 130 nM | 
COc1cc(C/N=C(\S)NCc2ccc(C(C)(C)C)cc2)ccc1OCCN |  | 84 nM | 132 nM | 
COc1cc(CC(=O)NCc2ccc(C(C)(C)C)cc2)ccc1OCCN | 12% | 1230 nM | 358 nM | 
CCCCCCCCC(=O)NC(C)c1ccc(O)c(OC)c1 (stereo unspecified) | 44% | 4280 nM | 1580 nM | 72%
CC(C)(C)c1ccc(CNC(=O)Cc2ccc(O)c(Cl)c2)cc1 |  | 132 nM | 206 nM | 
COc1cc(CC(=O)NCCCc2ccc(C)c(C)c2)ccc1OCCN [DAVASAICIN] |  | 930 nM | 589 nM | 
COc1cc(C(C)NC(=S)NCc2ccc(C(C)(C)C)cc2)ccc1O (stereo unspecified) | 35% | 194 nM | 380 nM | 70%
CC(C)(C)c1ccc(CNC(=O)Cc2ccc(O)c(F)c2)cc1 | 30% | 808 nM | 911 nM | 
CC(C(=O)NCc1ccc(C(C)(C)C)cc1)c1ccc(O)c(Cl)c1 (stereo unspecified) | 9% | 33.1 nM |  | 77%
CCCCCCCCCC(=O)NC(C)c1ccc(O)c(OC)c1 (stereo unspecified) | 28% | 3300 nM | 1250 nM | 
